Measurements collected from several papers.
Each line is one published result; the experiments were not run side by side.

For `c1ccc(-c2nc(N3CCC(c4ccccn4)C3)c3ccccc3n2)nc1` (centres unmarked), the concentration was 63.5 ng/mL (female BALB/c mouse, plasma; oral, 50 mg/kg, 24 h).
With `O=C(O)C1CCN(c2ncc(-c3ccc4c(c3)OCCCO4)s2)CC1` the concentration was 5990 ng/mL (male Swiss mouse, plasma; oral, 30 mg/kg, 2 h, single dose).
The concentration of `CC(C)(C)c1cc(NC(=O)Nc2ccc(Oc3ccnc4[nH]c(=O)cnc34)cc2F)n(-c2ccccc2)n1` is reported as about 1000 nM (BALB/c mouse, plasma; oral, 10 mg/kg/day, 24 h).
For `CC(C)Oc1cccc(-c2cnc(N3CCC(C(N)=O)CC3)s2)c1`, the concentration was 416 ng/mL (male Swiss mouse, plasma; oral, 30 mg/kg, 30 min, single dose).
The concentration of `O=S(=O)(c1cccc(C(F)(F)F)c1)N1CCc2ccc(OCc3c(F)cncc3Cl)cc21` is reported as 210 nM (mouse, plasma; intraperitoneal, 10 mg/kg, 4 h).
`COc1ccc2[nH]c3c(C)c4ccnc(C(=O)N[C@H](C)CN(C)C)c4cc3c2c1` gave a concentration of 260 nM (male C57BL/6 mouse, brain; intraperitoneal, 10 mg/kg, 2 h, single dose).
The concentration of `CC(C)CN(C[C@@H](O)[C@H](Cc1ccccc1)NC(=O)O[C@H]1CO[C@H]2OCC[C@H]21)S(=O)(=O)c1ccc(N)cc1` is reported as 0.33 ng/mL (BALB/c mouse, plasma; intravenous, 2.5 mg/kg, 12 h).
With `CC(C)Cc1nn(C)c(=O)c2c(SCCCO)n(Cc3cccc4ccccc34)cc12` the concentration was 0 nM (mouse, plasma; intraperitoneal, 20 mg/kg, 7 days, single dose).
For `O=S(=O)(c1cccc(C(F)(F)F)n1)N1CCc2ccc(OCc3c(F)cccc3Cl)cc21`, the concentration was 120 nM (mouse, plasma; intraperitoneal, 10 mg/kg, 4 h).
With `O=S(=O)(c1ccc(-c2ccc3nccc(Nc4ccncn4)c3c2)cc1)N1CCOCC1` the concentration was 2.16 ng/mL (female BALB/c mouse, plasma; intraperitoneal, 10 mg/kg, 8 h).
`O=S(=O)(c1cccc(C(F)(F)F)c1)N1CCc2ccc(OCc3c(Cl)cncc3Cl)cc21` gave a concentration of 890 nM (mouse, plasma; intraperitoneal, 10 mg/kg, 2 h).
With `CN(C)c1ncnc2[nH]cc(-c3cccc(Cl)c3)c12` the concentration was 8700 nM (mass spectrometry; female C57BL/6 mouse, plasma; intraperitoneal, 20 mg/kg, 30 min, single dose).
For `O=c1cc(-c2ccccc2)oc2c(O)c(O)ccc12`, the concentration was 24 ng/mL (male CD-1 mouse, plasma; oral, 50 mg/kg, 4 h).
`Cc1ccc(-c2cccc3cnc(Nc4ccc(C(=O)N5CCOCC5)cc4)nc23)cn1` gave a concentration of 0 nM (mouse, brain; intraperitoneal, 10 mg/kg, 2 h).
`O=c1nc(N2CCN(CC3CCCCC3)CC2)sc2c([N+](=O)[O-])cc(C(F)(F)F)cc12` has a concentration of 2830 ng/mL (CD-1 mouse, lung; intravenous, 10 mg/kg, 15 min).
For `CC(C)(Nc1nc(-c2ccccn2)nc2ccccc12)c1ccccn1`, the concentration was 4740 ng/mL (female BALB/c mouse, plasma; oral, 50 mg/kg, 1 h).
The concentration of `Cc1c2ccnc(C(=O)N[C@H](C)CN(C)C)c2cc2c3cc(O)ccc3n(C)c12` is reported as 80 nM (male C57BL/6 mouse, plasma; intraperitoneal, 10 mg/kg, 2 h, single dose).
For `O=S(=O)(c1cccc(C(F)(F)F)c1)N1c2cc(OCc3c(Cl)cncc3Cl)ccc2CC1C(F)(F)F` (centres unmarked), the concentration was 160 nM (mouse, plasma; intraperitoneal, 10 mg/kg, 4 h).
`COc1cc(F)c([C@@H]2CNC(=O)[C@H]2NC(=O)Nc2ccccc2)c(F)c1` has a concentration of 107 nM (C57BL/6 mouse, plasma; oral, 3 mg/kg, 1 h).
`CN(C(=O)n1cnc(-c2ccc[n+]([O-])c2)c1)C1CCCCC1` has a concentration of 83 ng/mL (male CD-1 mouse, plasma; oral, 10 mg/kg, 8 h).
